{"data": "Results from different studies", "Prostate-specific antigen": "Prostate-specific antigen (Homo sapiens, UniProt P07288)", "TMEM97": "Sigma intracellular receptor 2 (TMEM97, Homo sapiens, UniProt Q5BJF2)", "SIGMAR1": "Sigma non-opioid intracellular receptor 1 (SIGMAR1, Cavia porcellus, UniProt Q60492)", "ADRA1D": "Alpha-1D adrenergic receptor (ADRA1D, Homo sapiens, UniProt P25100)", "CASP7": "Caspase-7 (CASP7, Homo sapiens, UniProt P55210)"}
{"SMILES": "CCCC[C@H](NC(=O)[C@H](CCC(N)=O)NC(=O)[C@H](CO)NC(=O)C[C@@H](Cc1ccc2ccccc2c1)NC(=O)CCCCCN)C(=O)N[C@@H](Cc1ccccc1)B(O)O", "target": "Prostate-specific antigen", "test": "enzyme activity, inhibitor, fluorescence", "conditions": "pH 7.8", "Ki [nM]": 229}
{"SMILES": "O=C(c1ccccc1)c1ccc(CNCCCN2C(=O)c3ccccc3C2=O)cc1", "target": "TMEM97", "test": "ligand displacement, radioligand", "conditions": "cell membranes", "Ki [nM]": "> 10000"}
{"SMILES": "O=C(NCCN1CCCCC1)c1ccc(O)c(Br)c1", "target": "SIGMAR1", "test": "ligand displacement, radioligand", "conditions": "cell membranes", "Ki [nM]": "> 10000"}
{"SMILES": "CCCC[C@H](NC(=O)[C@H](CCC(N)=O)NC(=O)[C@H](CO)NC(=O)[C@H](Cc1ccccc1)NC(=O)CCCCCN)C(=O)N[C@@H](CCCBr)B(O)O", "target": "Prostate-specific antigen", "test": "enzyme activity, inhibitor, fluorescence", "conditions": "pH 7.8", "Ki [nM]": 72.3}
{"SMILES": "CCCn1nc(C(=O)N2CCCCC2)c2c1CCC(N1CCC(c3ccncc3)CC1)C2 (stereo not drawn)", "target": "TMEM97", "test": "ligand displacement, radioligand", "Ki [nM]": 16}
{"SMILES": "COc1ccccc1N1CCN(CCCCN2CCc3ccccc3C2=O)CC1", "target": "ADRA1D", "test": "ligand displacement, radioligand", "Ki [nM]": 14.2}
{"SMILES": "O=c1c(O)c(-c2cc(O)c(O)c(O)c2)oc2cc(O)cc(O)c12", "target": "CASP7", "test": "enzyme activity, inhibitor, fluorescence", "Ki [nM]": 65900}
{"SMILES": "O=C(NCCN1CCCCC1)c1ccc(OCCF)c(Br)c1", "target": "SIGMAR1", "test": "ligand displacement, radioligand", "conditions": "cell membranes", "Ki [nM]": 36.1}
{"SMILES": "O=C1c2ccccc2CCN1CCCCN1CCN(c2cccc(Cl)c2Cl)CC1", "target": "ADRA1D", "test": "ligand displacement, radioligand", "Ki [nM]": 78.4}
{"SMILES": "Cc1cc(Oc2nccc3c2ccn3C)ccc1-c1c(C)c(=O)[nH]c(=O)n1C", "target": "Muscarinic acetylcholine receptor M3 (CHRM3, Homo sapiens, UniProt P20309)", "test": "ligand displacement, radioligand", "Ki [nM]": 4200}
{"SMILES": "CCCn1nc(C(=O)N2CCCCC2)c2c1CCC(NCCc1ccncc1)C2 (stereo not drawn)", "target": "TMEM97", "test": "ligand displacement, radioligand", "Ki [nM]": "> 10000"}
{"SMILES": "CCCC[C@H](NC(=O)[C@H](CCC(N)=O)NC(=O)[C@H](CO)NC(=O)C[C@@H](Cc1ccc2ccccc2c1)NC(=O)CCCCCN)C(=O)N[C@@H](CCCBr)B(O)O", "target": "Prostate-specific antigen", "test": "enzyme activity, inhibitor, fluorescence", "conditions": "pH 7.8", "Ki [nM]": 102}
{"SMILES": "O=c1cc(-c2ccc(O)c(O)c2)oc2cc(O)cc(O)c12", "target": "CASP7", "test": "enzyme activity, inhibitor, fluorescence", "Ki [nM]": 130000}
{"SMILES": "O[C@@H]1[C@H](O)[C@@H]2C[C@@H]2[C@H]1n1cnc2c(NCc3cccc(Cl)c3)nc(C#Cc3ccccc3)nc21", "target": "SIGMAR1", "test": "ligand displacement, radioligand", "Ki [nM]": 7660}
{"SMILES": "CN(Cc1ccc(NC(=O)C2=Cc3cc(-c4ccc(OCCCCCF)cc4)ccc3CCC2)cc1)C1CCOCC1", "target": "SIGMAR1", "test": "ligand displacement, radioligand", "Ki [nM]": 320}
{"SMILES": "CCCn1nc(C(=O)N2CCCCC2)c2c1CCC(NCCCNC)C2 (stereo not drawn)", "target": "TMEM97", "test": "ligand displacement, radioligand", "Ki [nM]": 1990}
{"SMILES": "CCCCN1CCC(COC(=O)c2ccc(N)c(OCF)c2)CC1", "target": "Alpha-2B adrenergic receptor (ADRA2B, Homo sapiens, UniProt P18089)", "test": "cell-free assay, radioligand", "Ki [nM]": "> 10000"}
{"SMILES": "C#CCN(CCCN1CCN(C2CCCCC2)CC1)c1ccc(C(=O)c2ccccc2)cc1", "target": "TMEM97", "test": "ligand displacement, radioligand", "conditions": "cell membranes", "Ki [nM]": 77.7}
{"SMILES": "COc1ccc(CO[C@H]2CCCN(Cc3cccc(C)c3)C2)cc1F", "target": "TMEM97", "test": "ligand displacement, radioligand", "conditions": "cell membranes", "Ki [nM]": 40}
{"SMILES": "O=C(c1ccc(CNCCCN2CCN(C3CCCCC3)CC2)cc1)c1ccc([N+](=O)[O-])cc1", "target": "TMEM97", "test": "ligand displacement, radioligand", "conditions": "cell membranes", "Ki [nM]": 33}
{"SMILES": "CN(Cc1ccc(NC(=O)C2=Cc3cc(-c4ccc(OCCCF)cc4)ccc3CCC2)cc1)C1CCOCC1", "target": "SIGMAR1", "test": "ligand displacement, radioligand", "Ki [nM]": 1000}
{"SMILES": "C[C@@H]1O[C@H](CNS(=O)(=O)c2ccc(CCN=[N+]=[N-])s2)[C@@H](O)[C@H](O)[C@@H]1O", "target": "Fucose-binding lectin PA-IIL (lecB, Pseudomonas aeruginosa, UniProt Q9HYN5)", "test": "ligand displacement, FP", "Ki [nM]": 1520}
{"SMILES": "O=C(NCCN1CCCCC1)c1ccc(OCCCF)c(Br)c1", "target": "SIGMAR1", "test": "ligand displacement, radioligand", "conditions": "cell membranes", "Ki [nM]": 23.3}
{"SMILES": "O=C1c2ccccc2CCN1CCCCN1CCN(c2ccccn2)CC1", "target": "ADRA1D", "test": "ligand displacement, radioligand", "Ki [nM]": 467}
{"SMILES": "CCCC[C@H](NC(=O)[C@H](CCCCN)NC(=O)[C@H](CO)NC(=O)[C@H](CO)NC(=O)OCc1ccccc1)C(=O)N[C@@H](CCCBr)B(O)O", "target": "Prostate-specific antigen", "test": "enzyme activity, inhibitor, fluorescence", "conditions": "pH 7.8", "Ki [nM]": 24.2}
{"SMILES": "CCOC(=O)[C@@]12C[C@@H]1[C@@H](n1cnc3c(NC)nc(C#Cc4ccc(Cl)s4)cc31)[C@H](O)[C@@H]2O", "target": "SIGMAR1", "test": "ligand displacement, radioligand", "Ki [nM]": 1040}
{"SMILES": "CCCC[C@H](NC(=O)[C@H](CCC(N)=O)NC(=O)[C@H](CO)NC(=O)CCCCCN)C(=O)N[C@@H](Cc1ccccc1)B(O)O", "target": "Prostate-specific antigen", "test": "enzyme activity, inhibitor, fluorescence", "conditions": "pH 7.8", "Ki [nM]": 22}
{"SMILES": "C#CCNCc1ccc(C(=O)c2ccc([N+](=O)[O-])cc2)cc1", "target": "TMEM97", "test": "ligand displacement, radioligand", "conditions": "cell membranes", "Ki [nM]": "> 10000"}
{"SMILES": "CCCC[C@H](NC(=O)[C@H](CCC(N)=O)NC(=O)[C@H](CO)NC(=O)[C@H](Cc1ccccc1)NC(=O)CCCCCNC(=O)c1ccc(I)cc1)C(=O)N[C@@H](CCCBr)B(O)O", "target": "Prostate-specific antigen", "test": "enzyme activity, inhibitor, fluorescence", "conditions": "pH 7.8", "Ki [nM]": 64.4}
{"SMILES": "CC(C)(C)Oc1cc(CCC(C)(C)N2Cc3ccc(S(C)(=O)=O)cc3C2)ccc1O", "target": "TMEM97", "test": "ligand displacement, radioligand", "conditions": "cell membranes", "Ki [nM]": 8.5}
